In assay [1] the test system is Rattus norvegicus. Briefly: Antiinflammatory activity by Carrageenan edema assay in rats. In kind it is functional. Also noted: concentration or dose not given beside the values; unit not given here. The essentials:
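Groups of six male Wistar rats (130–170 g) were dosed orally 60 min before a subplantar injection of 0.5% λ-carrageenin suspension (0.1 mL/rat) into the left hind paw. Foot volume was measured every 60 min for 360 min, and % swelling was compared with controls. ED50 and 95% confidence limits came from Litchfield–Wilcoxon. Screening used % edema inhibition at 100 mg/kg po.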
(Carrageenan injected into the paw causes an acute inflammation.)

The species entered for assay [2] is Mus musculus. In words: Analgesic activity by acetic acid writhing assay in mice. In kind it is functional. More on the design: concentration or dose not given beside the values. The essentials: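 Mice received drug orally 30 min before an ip injection of 0.7% acetic acid (10 mL/kg). Writhes were counted 10–20 min after injection, and % inhibition was taken against a control group. ED50 and 95% confidence limits came from the Litchfield–Wilcoxon method.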
In general terms: In writhing tests, fewer writhes than in controls are read as antinociception.

The structures appear in SMILES notation.

This is an account of results in ChEMBL document CHEMBL1123497, “Structure-activity studies of 4,6-disubstituted 2-(morpholinocarbonyl)furo[3,2-b]indole derivatives with analgesic and antiinflammatory activities” (1986).

In the case of `CCOC(=O)n1c2cc(Cl)ccc2c2oc(C(=O)N3CCOCC3)cc21`, the Inhibition in assay [1] turned out to be 2; in assay [2], 1%.
Regarding `CCCCCCCCC(=O)n1c2cc(C(F)(F)F)ccc2c2oc(C(=O)N3CCOCC3)cc21`, the Inhibition was determined as 2 in assay [1] and 3% in assay [2].
For `CCOC(=O)n1c2cc(C)ccc2c2oc(C(=O)N3CCOCC3)cc21`, the values for the Inhibition in assay [1] and in assay [2] were 3 and 2%, respectively.
With `COc1ccc2c3oc(C(=O)N4CCOCC4)cc3n(C(=O)OC(C)C)c2c1`, the Inhibition in assay [1] came out at 1; in assay [2], 2%.
Take `CCCCOC(=O)n1c2cc(OC)ccc2c2oc(C(=O)N3CCOCC3)cc21`: the Inhibition in assay [1] came to 1; in assay [2] it was 2%.
In the case of `CCCOC(=O)n1c2cc(C)ccc2c2oc(C(=O)N3CCOCC3)cc21`, the Inhibition was found to be 1 in assay [1] and 2% in assay [2].
The corresponding values for `CCCCOC(=O)n1c2ccccc2c2oc(C(=O)N3CCOCC3)cc21` are 1 and 1%.
For `CCOC(=O)n1c2ccccc2c2oc(C(=O)N3CCOCC3)cc21`, the Inhibition in assay [1] came to 1; in assay [2], 1%.
In the case of `COc1ccc2c3oc(C(=O)N4CCOCC4)cc3n(C(=O)OCC(C)C)c2c1`, the figures for the Inhibition in assay [1] and in assay [2] were 1 and 3%, respectively.
With `CC(C)OC(=O)n1c2ccccc2c2oc(C(=O)N3CCOCC3)cc21`, the Inhibition amounted to 2 in assay [1] and 2% in assay [2].
For `CCCOC(=O)n1c2ccccc2c2oc(C(=O)N3CCOCC3)cc21` the same measures were 1 and 1%.
Take `CCCCCCCCn1c2cc(C(F)(F)F)ccc2c2oc(C(=O)N3CCOCC3)cc21`: the Inhibition in assay [1] is 3.
For `CC(C)OC(=O)n1c2cc(F)ccc2c2oc(C(=O)N3CCOCC3)cc21`, the values for the Inhibition in assay [1] and in assay [2] were 1 and 2%, respectively.
Take `CC(C)COC(=O)n1c2cc(Cl)ccc2c2oc(C(=O)N3CCOCC3)cc21`: the Inhibition amounted to 2 in assay [1] and 2% in assay [2].
For `COC(=O)n1c2cc(O)ccc2c2oc(C(=O)N3CCOCC3)cc21`, the Inhibition is on record as 1 in assay [1] and 1% in assay [2].
With `COC(=O)n1c2cc(C)ccc2c2oc(C(=O)N3CCOCC3)cc21`, the Inhibition in assay [1] was found to be 2; in assay [2], 1%.
For `CCCOC(=O)n1c2cc(OC)ccc2c2oc(C(=O)N3CCOCC3)cc21` the same measures were 1 and 2%.
For `CC(C)COC(=O)n1c2cc(C(F)(F)F)ccc2c2oc(C(=O)N3CCOCC3)cc21`, the Inhibition was found to be 2 in assay [1] and 2% in assay [2].
Turning to `COC(=O)n1c2cc(C(F)(F)F)ccc2c2oc(C(=O)N3CCOCC3)cc21`, the Inhibition in assay [1] is listed as 1; in assay [2] it was 1%.
In the case of `CCOC(=O)n1c2cc(OC)ccc2c2oc(C(=O)N3CCOCC3)cc21`, the Inhibition in assay [1] stood at 1; in assay [2], 1%.
For `CC(C)(C)C(=O)n1c2cc(C(F)(F)F)ccc2c2oc(C(=O)N3CCOCC3)cc21` the same measures were 1 and 3%.
As for `CC(C)Cn1c2cc(C(F)(F)F)ccc2c2oc(C(=O)N3CCOCC3)cc21`, the Inhibition came out at 3 in assay [1] and 2% in assay [2].
For the molecule `CCCCOC(=O)n1c2cc(C)ccc2c2oc(C(=O)N3CCOCC3)cc21`, the Inhibition in assay [1] worked out at 1; in assay [2], 2%.
For `CCCCOC(=O)n1c2cc(Cl)ccc2c2oc(C(=O)N3CCOCC3)cc21`, the Inhibition in assay [1] is listed as 2; in assay [2], 3%.
For `COC(=O)n1c2cc(Cl)ccc2c2oc(C(=O)N3CCOCC3)cc21` the same measures were 1 and 1%.
On to `CC(C)COC(=O)n1c2cc(F)ccc2c2oc(C(=O)N3CCOCC3)cc21`, for which the Inhibition in assay [1] is listed as 1; in assay [2], 2%.
The corresponding values for `CCOC(=O)n1c2cc(F)ccc2c2oc(C(=O)N3CCOCC3)cc21` are 1 and 1%.
